From ChEMBL document CHEMBL4823260, “From High-Throughput Screening to Target Validation: Benzo[d]isothiazoles as Potent and Selective Agonists of Human Transient Receptor Potential Cation Channel Subfamily M Member 5 Possessing In Vivo Gastrointestinal Prokinetic Activity in Rodents” (J Med Chem, 2021)

Legend:
[1] = molecular target: T1, Transient receptor potential cation channel subfamily M member 5 (Homo sapiens, UniProt Q9NZQ8); assay: Agonist activity at human TRPM5 expressed in CHO-K1 cells maintained at 80 mV final holding potential by syncroPatch assay; assay type: cell-based
T1 sequence (Q9NZQ8 whole entry): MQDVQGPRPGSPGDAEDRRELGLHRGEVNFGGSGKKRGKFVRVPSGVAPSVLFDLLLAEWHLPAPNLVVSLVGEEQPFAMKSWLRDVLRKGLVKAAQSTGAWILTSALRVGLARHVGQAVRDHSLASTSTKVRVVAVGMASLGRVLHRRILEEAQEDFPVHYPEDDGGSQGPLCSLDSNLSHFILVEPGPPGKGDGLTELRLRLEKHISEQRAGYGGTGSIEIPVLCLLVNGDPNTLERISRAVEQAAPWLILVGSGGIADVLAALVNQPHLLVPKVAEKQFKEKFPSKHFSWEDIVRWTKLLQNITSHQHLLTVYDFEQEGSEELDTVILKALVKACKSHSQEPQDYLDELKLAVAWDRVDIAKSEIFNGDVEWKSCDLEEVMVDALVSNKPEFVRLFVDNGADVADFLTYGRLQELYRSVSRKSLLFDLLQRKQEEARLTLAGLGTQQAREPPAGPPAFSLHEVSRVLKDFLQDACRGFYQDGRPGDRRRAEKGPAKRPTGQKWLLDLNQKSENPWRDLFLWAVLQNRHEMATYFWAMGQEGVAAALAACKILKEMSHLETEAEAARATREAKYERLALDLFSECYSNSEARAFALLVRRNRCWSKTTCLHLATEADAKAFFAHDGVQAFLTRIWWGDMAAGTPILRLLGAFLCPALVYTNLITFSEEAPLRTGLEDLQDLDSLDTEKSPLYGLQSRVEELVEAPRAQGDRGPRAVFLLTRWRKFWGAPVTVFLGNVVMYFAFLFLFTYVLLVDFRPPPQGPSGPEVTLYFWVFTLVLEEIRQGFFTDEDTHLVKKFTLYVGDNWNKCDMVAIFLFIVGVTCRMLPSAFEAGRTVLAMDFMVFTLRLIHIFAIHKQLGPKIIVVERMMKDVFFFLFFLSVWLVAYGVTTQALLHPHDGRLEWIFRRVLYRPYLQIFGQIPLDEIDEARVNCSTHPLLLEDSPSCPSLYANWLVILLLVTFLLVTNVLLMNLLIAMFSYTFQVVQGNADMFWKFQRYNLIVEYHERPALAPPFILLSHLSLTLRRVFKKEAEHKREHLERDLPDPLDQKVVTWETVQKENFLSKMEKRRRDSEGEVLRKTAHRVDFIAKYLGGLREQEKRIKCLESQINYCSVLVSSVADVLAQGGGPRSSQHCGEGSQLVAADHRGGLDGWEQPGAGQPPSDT
In short: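 SyncroPatch 384 whole-cell recording at rt on CHO-K1 cells stably expressing human or mouse TRPM5. Intracellular solution had 2 mM Na-ATP and 5 μM free Ca2+. Cumulative doses 0.03–31.6 μM in 0.5% DMSO, 150 s each after 180 s vehicle. Current measured at the end of the +80 mV step, normalized to vehicle; pEC50 is the mean of ≥2 independent experiments.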

[2] = Drug concentration in C57BL6 mouse ileum at 1 mg/kg, po administered as single dose measured after 6 to 48 hrs by LC-MS/MS analysis; assay type: ADME, organism-based; settings: in vivo, time 6-48 hrs
In short: (§1)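 Single oral dose of 1, 3 or 100 mg/kg in mouse. Plasma (ng/mL) and colon and ileum (ng/g) exposure sampled at 6, 24 and 48 h, and at 72 h for the top dose; mean values reported.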

[3] = molecular target: Transient receptor potential cation channel subfamily V member 4 (Homo sapiens, UniProt Q9HBA0); assay: Agonist activity at human TRPV4 expressed in HEK cells assessed as increase in GSK1016790A-induced intracellular calcium level measured after 1 hr by FLIPR assay; assay type: cell-based
Chain of Transient receptor potential cation channel subfamily V member 4 (Q9HBA0 whole entry): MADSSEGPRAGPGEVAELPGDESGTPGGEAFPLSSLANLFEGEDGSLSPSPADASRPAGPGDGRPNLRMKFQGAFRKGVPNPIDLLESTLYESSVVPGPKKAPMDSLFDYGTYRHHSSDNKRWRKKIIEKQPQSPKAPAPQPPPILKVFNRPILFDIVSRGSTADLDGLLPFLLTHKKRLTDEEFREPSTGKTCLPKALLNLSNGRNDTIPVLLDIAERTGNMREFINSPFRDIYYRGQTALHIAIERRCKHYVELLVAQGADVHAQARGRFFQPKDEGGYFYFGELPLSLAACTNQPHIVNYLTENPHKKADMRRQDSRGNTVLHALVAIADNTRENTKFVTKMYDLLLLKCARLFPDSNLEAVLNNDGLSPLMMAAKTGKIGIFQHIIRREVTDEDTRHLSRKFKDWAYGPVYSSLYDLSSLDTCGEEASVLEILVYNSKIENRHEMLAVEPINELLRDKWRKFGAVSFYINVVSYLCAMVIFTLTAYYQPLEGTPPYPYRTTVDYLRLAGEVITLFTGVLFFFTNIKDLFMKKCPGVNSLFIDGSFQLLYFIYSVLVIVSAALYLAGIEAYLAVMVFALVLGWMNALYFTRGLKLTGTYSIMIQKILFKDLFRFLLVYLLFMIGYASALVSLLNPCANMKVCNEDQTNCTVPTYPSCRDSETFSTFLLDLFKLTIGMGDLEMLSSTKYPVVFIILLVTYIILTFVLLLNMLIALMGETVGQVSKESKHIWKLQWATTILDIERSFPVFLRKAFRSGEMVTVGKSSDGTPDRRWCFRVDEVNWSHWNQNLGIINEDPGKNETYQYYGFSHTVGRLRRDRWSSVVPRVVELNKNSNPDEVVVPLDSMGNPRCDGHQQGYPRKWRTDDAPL

[4] = tested on: Mus musculus; assay: Gastroprokinetic activity in CD-1 mouse assessed as stimulation of gastrointestinal motility by measuring total fecal weight at 100 mg/kg, po measured after 1 hrs (reference value: 0.08 +/-0.02 g); assay type: functional
[5] = tested on: Mus musculus; assay: Gastroprokinetic activity in CD-1 mouse assessed as stimulation of gastrointestinal motility by measuring total fecal weight at 100 mg/kg, po measured after 3 hrs (reference value: 0.21 +/-0.03 g); assay type: functional
[6] = tested on: Mus musculus; assay: Gastroprokinetic activity in CD-1 mouse assessed as stimulation of gastrointestinal motility by measuring total fecal weight at 10 mg/kg, po measured after 3 hrs (reference value: 0.21 +/-0.03 g)
[7] = Drug concentration in C57BL6 mouse colon at 3 mg/kg, po administered as single dose measured after 24 to 48 hrs by LC-MS/MS analysis; assay type: ADME, organism-based; settings: in vivo, time 24-48 hrs; in short: as §1
[8] = tested on: Mus musculus; assay: Gastroprokinetic activity in CD-1 mouse assessed as stimulation of gastrointestinal motility by measuring fecal number at 1 mg/kg, po measured after 6 hrs (reference value: 20.1 +/-1.4); assay type: functional
[9] = Drug concentration in C57BL6 mouse colon at 100 mg/kg, po administered as single dose measured after 6 hrs by LC-MS/MS analysis; assay type: ADME, organism-based; settings: read-out: Ct; in short: as §1
[10] = Drug concentration in C57BL6 mouse plasma at 100 mg/kg, po administered as single dose measured after 6 hrs by LC-MS/MS analysis; assay type: ADME, organism-based; in short: as §1
[11] = Protein binding in mouse plasma assessed as unbound fraction measured after 5 hrs by equilibrium dialysis based HPLC/UPLC-MS/MS analysis; assay type: ADME, cell-free
[12] = tested on: Mus musculus; assay: Gastroprokinetic activity in CD-1 mouse assessed as stimulation of gastrointestinal motility by measuring total fecal weight at 10 mg/kg, po measured after 2 hrs (reference value: 0.13 +/-0.02 g); assay type: functional
[13] = tested on: Mus musculus; assay: Gastroprokinetic activity in CD-1 mouse assessed as stimulation of gastrointestinal motility by measuring total fecal weight at 100 mg/kg, po measured after 2 hrs (reference value: 0.13 +/-0.02 g); assay type: functional
[14] = tested on: Mus musculus; assay: Gastroprokinetic activity in CD-1 mouse assessed as stimulation of gastrointestinal motility by measuring fecal number at 1 mg/kg, po measured after 1 hrs (reference value: 3 +/-0.8); assay type: functional
[15] = tested on: Mus musculus; assay: Gastroprokinetic activity in CD-1 mouse assessed as stimulation of gastrointestinal motility by measuring total fecal weight at 100 mg/kg, po measured after 6 hrs (reference value: 0.43 +/-0.05 g)
[16] = tested on: Mus musculus; assay: Gastroprokinetic activity in CD-1 mouse assessed as stimulation of gastrointestinal motility by measuring fecal number at 100 mg/kg, po measured after 1 hrs (reference value: 3 +/-0.8); assay type: functional
[17] = Drug concentration in C57BL6 mouse plasma at 100 mg/kg, po administered as single dose measured after 24 to 72 hrs by LC-MS/MS analysis; assay type: ADME, organism-based; settings: in vivo, time 24-72 hrs; in short: as §1
[18] = Protein binding in rat plasma assessed as unbound fraction measured after 5 hrs by equilibrium dialysis based HPLC/UPLC-MS/MS analysis; assay type: ADME, cell-free
[19] = Volume of distribution at steady state in CD-1 mouse at 1 mg/kg, iv measured up to 24 hrs; assay type: ADME, organism-based; settings: in vivo, read-out: Vdss

Compound: Clc1cnc(CNc2cc3sncc3cc2Cl)s1
- EC50 [1]: 7.94 nM
- Ct [2]: < 20 ng/mL
- EC50 [3]: > 15800 nM
- Activity [4]: 0.12 g
- Activity [5]: 0.41 g
- Activity [6]: 0.23 g
- Ct [7]: < 20 ng/mL
- Activity [8]: 24.3
- concentration at 6 h [9]: 2620 ng/g
- concentration at 6 h [10]: 22.6 ng/mL
- fraction unbound at 5 h [11]: < 0.01
- Activity [12]: 0.18 g
- Activity [13]: 0.31 g
- Activity [14]: 4.3
- Activity [15]: 0.49 g
- Activity [16]: 4
- Cp [17]: < 20 ng/mL

Compound: Clc1cnc(CNc2ccc3sncc3c2)s1
- EC50 [1]: 89.1 nM
- fraction unbound at 5 h [18]: < 0.01
- EC50 [3]: > 15800 nM

Compound: Clc1cnc(CNc2ccc3cnsc3c2)s1
- EC50 [1]: 43.7 nM
- Vd [19]: 1.12 L/kg
- EC50 [3]: > 15800 nM
- fraction unbound at 5 h [11]: < 0.01
